# Results from ChEMBL document CHEMBL1150877, “Total synthesis and biological activities of (+)- and (-)-boscialin and their 1'-epimers” (J Nat Prod, 1998).
# Activity calls are given as the source filed them. No cut-off for these calls is given here.
# Experiments:
# [1] = test system: Trypanosoma brucei rhodesiense; assay: Antitrypanosomal activity against blood stream form of Trypanosoma brucei rhodesiense STIB 900; format: functional, organism-based
# How it was run: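 Bloodstream-form trypanosomes at 200 cells/100 µL were exposed for 72 h to threefold dilutions starting at 100 µg/mL, with 1% DMSO final. MIC was read microscopically as the lowest concentration with no normally shaped or motile cells. For IC50, Alamar Blue was added for a further 2 h, fluorescence was measured, and values were obtained by linear interpolation.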
# Trypanosoma cruzi = assay: Antitrypanosomal activity against Trypanosoma cruzi MHOM/Br/OO/Y trypomastigotes up to 100 ug/ml after 5 days
# Escherichia coli = assay: Antimicrobial activity against Escherichia coli NCTC 8196 after 24 hrs by agar diffusion assay; format: functional
# How it was run: (§1)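 Overnight cultures were diluted in 0.9% NaCl and mixed into molten casein soymeal peptone agar at a final 5 × 10⁴–10⁵ CFU/mL, which was layered onto agar plates. Test substances (100 µL of 1 mg/mL in H2O) were placed in 1 cm wells. Plates were incubated at 37 °C for 24 h, and inhibition zone diameters were measured.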
# Candida albicans = assay: Antimicrobial activity against Candida albicans ATCC 10231 after 24 hrs by agar diffusion assay; format: functional; how it was run: as §1
# Corynebacterium xerosis = assay: Antimicrobial activity against Corynebacterium xerosis ATCC 373 after 24 hrs by agar diffusion assay; format: functional; how it was run: as §1
# [2] = Selectivity index, ratio of IC50 for human HT29 cells to IC50 for Trypanosoma brucei rhodesiense STIB 900; format: toxicity, cell-based, HT-29; settings: HT29 cells versus Trypanosoma brucei rhodesiense STIB 900, read-out: Ratio IC50
# How it was run: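 The index was calculated as the HT-29 IC50 divided by the T. b. rhodesiense IC50. Both IC50s came from 72 h exposures read by Alamar Blue fluorescence, with linear interpolation.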
# Staphylococcus aureus = assay: Antimicrobial activity against Staphylococcus aureus ATCC 9144 after 24 hrs by agar diffusion assay; format: functional; how it was run: as §1
# [3] = test system: Trypanosoma brucei rhodesiense; assay: Antitrypanosomal activity against blood stream form of Trypanosoma brucei rhodesiense STIB 900 at 100 ug/ml; format: functional, organism-based
# [4] = (§2) Cytotoxicity against human HT-29 cells; format: cell-based; settings: human, HT-29 cells; read-out: MIC
# How it was run: (§3)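 HT-29 cells were seeded at 5000 cells/100 µL in MEM with 10% heat-inactivated FCS at 37 °C and 5% CO2. They were exposed for 72 h to threefold dilutions starting at […], with 1% DMSO final. MIC was read microscopically, and IC50 came from Alamar Blue fluorescence after 2 h by linear interpolation.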
# HT-29 = assay: as §2; format: cell-based; settings: Homo sapiens, HT-29; how it was run: as §3
# [5] = test system: Staphylococcus epidermidis; assay: Antimicrobial activity against Staphylococcus epidermis ATCC 12228 after 24 hrs by agar diffusion assay; format: functional; how it was run: as §1
# [6] = test system: Corynebacterium minutissimum; assay: Antimicrobial activity against Corynebacterium minutissium ATCC 23348 after 24 hrs by agar diffusion assay; format: functional; how it was run: as §1
# Leishmania donovani = assay: Antileishmanial activity against Leishmania donovani MHOM/ET/67/L82 infected in mouse peritoneal macrophages after 5 days
IC50 [1],MIC [1],IC50 (Leishmania donovani; 5 d),IC50 [3],MIC [3],Structure (SMILES),Activity (Trypanosoma cruzi),inhibition zone (IZ) (Escherichia coli),inhibition zone (IZ) (Candida albicans),inhibition zone (IZ) (Corynebacterium xerosis),selectivity ratio [2],inhibition zone (IZ) (Staphylococcus aureus),Activity [3],MCC [4],IC50 (HT-29),inhibition zone (IZ) [5],inhibition zone (IZ) [6],Activity (Leishmania donovani)
18 µg/mL,100 µg/mL,77 µg/mL,,,CC(=O)/C=C/[C@@]1(O)[C@@H](C)C[C@@H](O)CC1(C)C,inactive,1 mm,5 mm,3 mm,1,3 mm,inactive,> 100 µg/mL,17 µg/mL,0 mm,5 mm,
1.9 µg/mL,11 µg/mL,,1.9 µg/mL,11 µg/mL,CC(=O)/C=C/[C@@]1(O)[C@H](C)C[C@H](O)CC1(C)C [BOSCIALIN],inactive,1 mm,4 mm,2 mm,23,2.5 mm,,> 100 µg/mL,43 µg/mL,0 mm,9.5 mm,inactive
0.9 µg/mL,3.7 µg/mL,,0.9 µg/mL,3.7 µg/mL,CC(=O)/C=C/[C@]1(O)[C@H](C)C[C@H](O)CC1(C)C [EPIBOSCIALIN],inactive,1.5 mm,15.5 mm,12 mm,9.4,10 mm,,56 µg/mL,8.5 µg/mL,8 mm,20 mm,inactive

# Second part, the compound before the results:
Structure (SMILES),IC50 [1],MIC [1],IC50 (Leishmania donovani; 5 d),IC50 [3],MIC [3],Activity (Trypanosoma cruzi),inhibition zone (IZ) (Escherichia coli),inhibition zone (IZ) (Candida albicans),inhibition zone (IZ) (Corynebacterium xerosis),selectivity ratio [2],inhibition zone (IZ) (Staphylococcus aureus),Activity [3],MCC [4],IC50 (HT-29),inhibition zone (IZ) [5],inhibition zone (IZ) [6],Activity (Leishmania donovani)
CC(=O)/C=C/[C@]1(O)[C@@H](C)C[C@@H](O)CC1(C)C,31 µg/mL,100 µg/mL,,,,inactive,2 mm,4.5 mm,13 mm,0.3,10.5 mm,inactive,56 µg/mL,8.1 µg/mL,8 mm,18 mm,inactive
Nc1nc(N)nc(Nc2ccc([As]3SCC(CO)S3)cc2)n1 (stereo not drawn) [MELARSOPROL],0.0004 µg/mL,0.011 µg/mL,,,,,,,,9000,,,11 µg/mL,3.6 µg/mL,,,
